ChEMBL document CHEMBL1926667, “The synthesis of 2-nitroaryl-1,2,3,4-tetrahydroisoquinolines, nitro-substituted 5,6-dihydrobenzimidazo[2,1-a]isoquinoline N-oxides and related heterocycles as potential bioreducible substrates for the enzymes NAD(P)H: quinone oxidoreductase 1 and E. coli nitroreductase” (Bioorg Med Chem Lett, 2011)

What was measured:
Escherichia coli [1] = experiment: Activation of Escherichia coli nitroreductase assessed as specific activity per mg of protein at 100 uM by measuring decrease in NADH concentration
How it was run: (§1)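 Human NQO1 or E. coli NR reduction followed by the fall in NADH concentration over time; specific activity is the rate of reduction per enzyme at 37 °C. Relative values are the specific activity compared with CB-1954.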

Escherichia coli [2] = experiment: Activation of Escherichia coli nitroreductase assessed as decrease in NADH concentration at 100 uM relative to CB-1954; how it was run: as §1
[3] = molecular target: NAD(P)H dehydrogenase [quinone] 1 (Homo sapiens) (UniProt P15559); experiment: Activation of human NQO1 assessed as specific activity per mg of protein at 100 uM by measuring decrease in substrate concentration by HPLC analysis
Sequence of NAD(P)H dehydrogenase [quinone] 1 (Homo sapiens) (P15559 whole entry): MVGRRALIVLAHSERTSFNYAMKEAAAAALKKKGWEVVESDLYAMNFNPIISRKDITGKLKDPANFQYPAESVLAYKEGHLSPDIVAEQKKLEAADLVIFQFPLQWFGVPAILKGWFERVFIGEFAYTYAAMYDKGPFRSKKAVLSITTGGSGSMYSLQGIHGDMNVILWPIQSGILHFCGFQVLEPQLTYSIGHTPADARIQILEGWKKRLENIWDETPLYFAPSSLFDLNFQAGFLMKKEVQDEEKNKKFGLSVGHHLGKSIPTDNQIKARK
How it was run: (§2)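 Reduction by human NQO1 or E. coli NR followed by the disappearance of substrate over time; specific activity is the rate of substrate reduction at 37 °C. Relative activity is the specific activity compared with CB-1954.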

[4] = molecular target: NAD(P)H dehydrogenase [quinone] 1 (Homo sapiens) (UniProt P15559); experiment: Activation of human NQO1 assessed as decrease in substrate concentration at 100 uM by HPLC analysis relative to CB-1954; how it was run: as §2
Escherichia coli [5] = experiment: Activation of Escherichia coli nitroreductase assessed as decrease in substrate concentration at 100 uM by HPLC analysis relative to CB-1954; how it was run: as §2
Escherichia coli [6] = experiment: Activation of Escherichia coli nitroreductase assessed as specific activity per mg of protein at 100 uM by measuring decrease in substrate concentration by HPLC analysis; how it was run: as §2
[7] = molecular target: NAD(P)H dehydrogenase [quinone] 1 (Homo sapiens) (UniProt P15559); experiment: Activation of human NQO1 assessed as specific activity per mg of protein at 50 uM by measuring decrease in substrate concentration by HPLC analysis
How it was run: (§3)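 Used for poorly soluble substrates: 50 µM compound in buffer (10 mM phosphate, pH 7) with 10% DMSO, incubated with human NQO1 or E. coli NR at 37 °C. Substrate disappearance was monitored over time. Rates assume a 50 µM starting concentration and no DMSO effect on the enzyme. Relative activity is compared with CB-1954.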

[8] = Solubility of the compound at 100 uM in sodium phosphate buffer with 10% DMSO and 500 uM NADH at pH 7; assay type: physicochemical; details: pH 7, 100 µM
Escherichia coli [9] = experiment: Activation of Escherichia coli nitroreductase assessed as specific activity per mg of protein at 50 uM by measuring decrease in substrate concentration by HPLC analysis; how it was run: as §3
Escherichia coli [10] = experiment: Activation of Escherichia coli nitroreductase assessed as specific activity per mg of protein at 50 uM by measuring decrease in substrate concentration by HPLC analysis relative to CB-1954; how it was run: as §3
[11] = molecular target: NAD(P)H dehydrogenase [quinone] 1 (Homo sapiens) (UniProt P15559); experiment: Activation of human NQO1 assessed as specific activity per mg of protein at 50 uM by measuring decrease in substrate concentration by HPLC analysis relative to CB-1954; how it was run: as §3
[12] = Solubility of the compound in 10 mM phosphate buffer with 10% DMSO at pH 7; assay type: physicochemical

| SMILES | Activity [3] | fold change (FC) [4] | fold change (FC) (Escherichia coli [5]) | Activity (Escherichia coli [6]) | other results |
| --- | --- | --- | --- | --- | --- |
| NC(=O)c1cc([N+](=O)[O-])cc2c1n1c([n+]2[O-])-c2ccccc2CC1 | < 0.001 µmol/min | < 0.16 | – | – | Activity (Escherichia coli [1]): 1.62 µmol/min; fold change (FC) (Escherichia coli [2]): 0.9 |
| O=[N+]([O-])c1cc(C(F)(F)F)c2c(c1)[n+]([O-])c1n2CCc2c-1cccc2[N+](=O)[O-] | < 0.001 µmol/min | < 0.16 | < 0.001 | < 0.001 µmol/min | – |
| O=[N+]([O-])c1cnc(N2CCc3ccccc3C2)c([N+](=O)[O-])c1 | 0.013 µmol/min | 2.1 | 0.8 | 1.49 µmol/min | – |
| O=[N+]([O-])c1ccc2c(c1)CN(c1c([N+](=O)[O-])cc([N+](=O)[O-])cc1C(F)(F)F)CC2 | – | – | – | – | Activity [7]: 0.076 µmol/min; solubility [8]: Insoluble; Activity (Escherichia coli [9]): 2.39 µmol/min; fold change (FC) (Escherichia coli [10]): 1.3; fold change (FC) [11]: 12.3 |
| NC(=O)c1cc([N+](=O)[O-])cc([N+](=O)[O-])c1N1CCc2ccccc2C1 | 0.053 µmol/min | 8.6 | – | – | Activity (Escherichia coli [1]): 2.82 µmol/min; fold change (FC) (Escherichia coli [2]): 1.5 |
| NC(=O)c1cc(N2CCc3ccccc3C2)c([N+](=O)[O-])cc1[N+](=O)[O-] | 0.042 µmol/min | 6.8 | 2.4 | 4.4 µmol/min | – |
| NC(=O)c1cc(N2CC2)c([N+](=O)[O-])cc1[N+](=O)[O-] | – | – | – | 1.86 µmol/min | Activity (10'-3umol/min) [3]: 6.2 |
| O=C(O)c1cc([N+](=O)[O-])c(N2CCc3ccccc3C2)c([N+](=O)[O-])c1 | < 0.001 µmol/min | < 0.16 | 0.01 | 0.02 µmol/min | – |
| O=[N+]([O-])c1cc([N+](=O)[O-])c(N2CCc3c(cccc3[N+](=O)[O-])C2)c(C(F)(F)F)c1 | – | – | – | – | solubility [12]: Insoluble |
| O=[N+]([O-])c1cnc2c(c1)[n+]([O-])c1n2CCc2ccccc2-1 | 0.17 µmol/min | 27.4 | 29 | 54 µmol/min | – |
| NC(=O)c1cc2c(cc1[N+](=O)[O-])[n+]([O-])c1n2CCc2c-1cccc2[N+](=O)[O-] | < 0.001 µmol/min | < 0.16 | < 0.001 | < 0.001 µmol/min | – |
| O=C(O)c1cc([N+](=O)[O-])cc([N+](=O)[O-])c1N1CCc2ccccc2C1 | 0.011 µmol/min | 1.8 | 2.3 | 4.22 µmol/min | – |
| O=[N+]([O-])c1ccc(N2CCc3ccccc3C2)c([N+](=O)[O-])c1 | < 0.001 µmol/min | < 0.16 | 0.2 | 0.44 µmol/min | – |
| NC(=O)c1cc2c(cc1[N+](=O)[O-])[n+]([O-])c1n2CCc2ccccc2-1 | < 0.001 µmol/min | < 0.16 | < 0.001 | < 0.001 µmol/min | – |
| O=[N+]([O-])c1ccc2c(c1)[n+]([O-])c1n2CCc2c-1cccc2[N+](=O)[O-] | < 0.001 µmol/min | < 0.16 | – | – | Activity (Escherichia coli [1]): 1.51 µmol/min; fold change (FC) (Escherichia coli [2]): 0.8 |
| O=[N+]([O-])c1cc([N+](=O)[O-])c(N2CCc3ccccc3C2)c(C(F)(F)F)c1 | 0.11 µmol/min | 17.7 | 22.3 | 41.5 µmol/min | – |
| O=[N+]([O-])c1ccc2c(c1)-c1n(c3ccc([N+](=O)[O-])cc3[n+]1[O-])CC2 | < 0.001 µmol/min | < 0.16 | – | – | Activity (Escherichia coli [1]): 1.3 µmol/min; fold change (FC) (Escherichia coli [2]): 0.6 |
| O=[N+]([O-])c1ccc2c(c1)[n+]([O-])c1n2CCc2ccccc2-1 | 0.016 µmol/min | 2.6 | 0.3 | 0.5 µmol/min | – |
| NC(=O)c1cc([N+](=O)[O-])c(N2CCc3ccccc3C2)c([N+](=O)[O-])c1 | < 0.001 µmol/min | < 0.16 | < 0.001 | < 0.001 µmol/min | – |
